Numbering of substitutions follows the chain as printed. Entries after “also recorded” stand apart in the source; their conditions may differ. Read-outs that look alike come from different tables or passages of the source. Each block holds one substance with its values, some of them ahead of it. Square brackets hold non-standard residues; d marks the D form. Ends that are not written are not given here. Phe(4-F) = N[C@@H](Cc1ccc(F)cc1)C(=O)O
Columns and labels:
[1] = biological target: T1, xlKu80 vWA (Xenopus laevis, UniProt Q6DDS9, C190S/DEL171-188); test: 19F NMR binding study, xlKu80 vWA; details: 0.2 mM xlKu80 vWA; peptide 0.2, 0.4 and 1.0 mM; 25 °C; 150 mM NaCl, 25 mM HEPES
T1 sequence (Q6DDS9 with tags, fused parts or gaps DEL171-188/C190S limits assumed): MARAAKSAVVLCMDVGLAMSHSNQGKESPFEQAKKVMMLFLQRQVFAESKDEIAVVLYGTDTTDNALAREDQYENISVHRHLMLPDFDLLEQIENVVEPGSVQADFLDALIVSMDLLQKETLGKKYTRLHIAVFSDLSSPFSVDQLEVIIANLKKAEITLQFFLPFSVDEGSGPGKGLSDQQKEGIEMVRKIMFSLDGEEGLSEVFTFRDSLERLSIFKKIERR
In short: (§1)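 Protein (0.2 mM; wild-type-derived or S229A vWA construct, His-tagged, expressed by autoinduction in E. coli BL21(DE3), Ni-NTA and gel filtration purified) titrated with XLF KBMX peptide carrying 4-fluoro-L-Phe at the penultimate position. Peptide stock held protease inhibitor cocktail. ¹⁹F spectra at 564.279 MHz, 25 °C. Internal standard 0.2 mM 4-fluorobenzamide (−34.9 ppm vs external TFA).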

[2] = biological target: T2, xlKu80 vWA(S229A) (Xenopus laevis, UniProt Q6DDS9, C190S/DEL171-188/S229A); test: 19F NMR binding study, xlKu80 vWA; details: for binding affinity change resulting from S229A mutation: xlKu80 vWA(S229A) compared with unmodified xlKu80 vWA
T2 sequence (Q6DDS9 with tags, fused parts or gaps DEL171-188/C190S/S229A limits assumed): T1 sequence (Q6DDS9 with tags, fused parts or gaps DEL171-188/C190S limits assumed) with S211A
In short: as §1

[3] = biological target: T2, xlKu80 vWA(S229A); test: X-ray crystallography of xlKu80 vWA; assay type: binding; details: crystal of xlKu80 vWA(S229A)-KBMX^XLF, PDB: 6TYX, 1.90 Å
[4] = biological target: fluorescein-labeled human APLF KBM peptide (human); test: fluorescence polarisation
[5] = biological target: fluorescein-labeled human APLF KBM peptide (human); test: fluorescence polarisation; remark: listed apart in the source

19F NMR binding to xlKu80 vWA [1]: negligible
binding affinity change resulting from S229A mutation ([2]; 19F NMR, listed as KBMX^XLF motif peptide): capable of binding
Substance: KBMX^XLF peptide: KBMX peptide from XLF (KPKKKAKGL[Phe(4-F)]M; not fully specified; printed as KPKKKAKGLF*M)
binding affinity change resulting from S229A mutation ([2]; 19F NMR): increases dramatically; also recorded: dramatically increased affinity
binding confirmed by X-ray crystallography [3]: further confirmed by X-ray crystallography

19F NMR linewidth in the presence of vWA(S229A) ([2]; 0.2 mM xlKu80 vWA(S229A), 1:1 ratio, 25 °C, 150 mM NaCl, 25 mM HEPES, 1 mM TCEP, 1 mM EDTA, 10 % D2O): 109 Hz
exchange between 19F resonances of bound and free peptide ([2]; 19F NMR, 0.2 mM xlKu80 vWA(S229A) plus 0.2, 0.3, 0.4 mM peptide, 25 °C): slow exchange
Substance: KPKKKAKGLF*M [fluorinated XLF KBMX peptide]

Kd [4]: 162 nM
Kd [5]: 0.162 nM
Substance: human Ku80 von Willebrand domain (hsKu80 vWA), 1–240 aa, F47Q/F88Q/L234Q/F237Y (from UniProt P13010 1-240) (domain or fragment)

Kd [4]: 131 nM
Kd [5]: 0.131 nM
Substance: isolated Xenopus laevis Ku80 von Willebrand A-like domain (xlKu80 vWA) (domain or fragment)

— PMC7495496 (DNA repair, 2019)
